Screening data (PubChem BioAssay)
NTR1 ag – NTR1 (human) agonism; P30989; NTR1-U2OS beta-arrestin-GFP spot imaging, agonist mode; AID 493036; 330,000 compounds, 0.17% hits; activation, % at 20 µM;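 active = activation at or above 40% of the spot to cytoplasm intensity ratio, with at least 20 cells analyzed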
Hep lipid drop – modulators of hepatic lipid droplet formation; AML12 mouse hepatocytes, oleate lipid droplets, BODIPY imaging; inhibition, % at 6.5 µM; 240,000 compounds, 0.4% hits; AID 1656;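 active = lipid droplet intensity inhibited by at least 50%, with more than 500 cells counted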
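Material – mouse AML12 hepatocyte cell line, fixed after treatment · Compound dosing – one dose, 6.5 µM compound · Times – compound with oleate, overnight · Measured by – Image-based BODIPY and DAPI two-channel analysis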
GRK2 inh – inhibitors of human GRK2 displacing RNA aptamer | P25098 | bead flow cytometry, FAM-aptamer displacement from GRK2 | inhibition of aptamer binding, % at 10 µM | 330,000 compounds, 0.59% hits;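 active = inhibition of aptamer binding above 40%, roughly 3 SD of noise, on plates passing a quality check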;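 also: median bead fluorescence of bound FAM aptamer so fluorescent compounds give negative values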
Target sequence (P25098 whole entry, looked up): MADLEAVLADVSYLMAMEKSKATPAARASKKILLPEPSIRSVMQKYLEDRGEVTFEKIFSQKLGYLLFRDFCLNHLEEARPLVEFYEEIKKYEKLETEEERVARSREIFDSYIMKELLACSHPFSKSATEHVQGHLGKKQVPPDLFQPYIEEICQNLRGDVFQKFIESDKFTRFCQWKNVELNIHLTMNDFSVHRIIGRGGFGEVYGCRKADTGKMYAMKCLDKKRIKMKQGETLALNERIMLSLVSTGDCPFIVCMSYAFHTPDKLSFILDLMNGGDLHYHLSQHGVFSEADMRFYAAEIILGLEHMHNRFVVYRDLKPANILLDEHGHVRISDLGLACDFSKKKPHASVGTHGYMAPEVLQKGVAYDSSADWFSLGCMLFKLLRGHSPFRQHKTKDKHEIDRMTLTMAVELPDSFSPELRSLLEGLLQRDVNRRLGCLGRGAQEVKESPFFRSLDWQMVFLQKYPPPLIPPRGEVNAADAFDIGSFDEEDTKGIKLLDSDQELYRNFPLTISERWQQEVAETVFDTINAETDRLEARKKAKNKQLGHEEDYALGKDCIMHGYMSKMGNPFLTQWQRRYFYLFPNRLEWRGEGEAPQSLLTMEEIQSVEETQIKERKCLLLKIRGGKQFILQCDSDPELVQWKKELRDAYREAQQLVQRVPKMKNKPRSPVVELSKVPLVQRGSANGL
TAG inh – reduces triacylglycerol accumulation in H9c2 cells. inhibition, % at 12.5 µM. 230,000 compounds, 0.66% hits. Nile Red lipid (TAG) fluorescence; cells loaded with 200 µM oleic acid;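 active = pattern-corrected inhibition of lipid staining of at least 50% with the nuclear-stain viability signal not falling by more than 50%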
Arr AP2 block – blocks beta-arrestin peptide binding to AP2 adaptin; AID 504490; FITC-arrestin peptide / GST-AP2 beads, flow cytometry; AP2 beta2 appendage carries R879A mutation; inhibition, % at 10 µM; 340,000 compounds, 0.31% hits;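 active = inhibition above a set limit, near 3 SD of compounds lacking own fluorescence, cut at about 54% in these data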
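Assay system: GST-AP2 R879A bound to glutathione beads, E. coli-expressed; Medium: PBS with 0.05% Tween 20 and 0.1% BSA; Also added: fluorescein-tagged arrestin peptide at 50 nM final; Timing: 12 min plus 1 h, RT; Measured by: flow cytometry, FL1 (488/535 nm); Evaluation: percent drop in bead-associated FITC signal.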
B2AR ag – activates human beta-2 adrenergic receptor causing internalization; Am2.2-beta2AR cells, FAP receptor internalization, flow cytometry; response, % (no concentration beside the values); 340,000 compounds, 0.43% hits;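 active = response above a set limit, near 3 SD of response in nonfluorescent compounds, cut at about 42% in these data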
Hits are given with their value; i = inactive; ? = inconclusive; nt = no result given. Sampled rows, rich in hits. Any-hit rate of the full collection: about 2%.

SMILES | NTR1 ag | Hep lipid drop | GRK2 inh | TAG inh | Arr AP2 block | B2AR ag
CC(C)C[C@H](NC(=O)c1nc[nH]c1C(=O)NCCCCCNC(=O)OC(C)(C)C)C(=O)OCc1ccccc1 | i | i | i | i | i | i
Cc1cc(C)c(OCCCCN2CCNCC2)c(C)c1 | i | i | i | nt | i | i
Oc1ccc(N=Nc2ccc3c(c2)OCCO3)c2cccnc12 | i | i | i | 91 | i | i
O=C(CCN1C(=O)[C@@H]2Cc3ccccc3CN2C1=O)N[C@@H](Cc1ccccc1)C(=O)O | i | i | i | nt | i | i
COc1cccc(-c2sc3cc(OC)c(OC)cc3c2-c2ccc(OCCN3CCCCC3)cc2)c1 | i | nt | i | 91.9 | i | i
O=Nc1c(O)c2ccccc2c2ccccc12 | nt | nt | i | 99 | i | i
O=C(NCNC(=O)c1ccccc1)c1ccccc1 | i | i | i | nt | i | 63
Cc1c(COc2ccc3ccccc3c2)nnn1CC(=O)NS(=O)(=O)c1ccccc1C(F)(F)F | nt | nt | nt | i | nt | nt
NC(=O)CC(NC(=O)c1ccc(Br)cc1)c1ccc(N2CCN(c3ccccc3)CC2)c([N+](=O)[O-])c1 (configuration not stated) | i | i | i | i | i | i
CC(C)(C)C1=CC(=O)C(=O)C(C(C)(C)C)=C1 | i | i | i | nt | i | 110
COc1ccc(/C=N/NC(=O)c2nc(Cl)c(Cl)c(N)c2Cl)cc1COc1ccccc1F | i | nt | i | i | i | 50
C=CC[C@H](CC(=O)N(CCO)Cc1ccccc1)C(=O)N[C@H](COC(=O)[C@@H](CC=C)Cc1ccc(F)cc1)C(C)(C)C | i | nt | i | i | i | i
C=C1C(=O)C=C[C@]2(C)C[C@@H]3OC(=O)[C@](C)(O)[C@H]3C[C@@H]12 | i | i | i | 57 | i | i
COc1ccc(-c2nc3c(c4nnc(SC(C)C(=O)Nc5ccccc5)n24)COC(C)(C)C3)cc1 (configuration not stated) | i | 65.6 | i | nt | i | i
O=Nc1ccc(O)c2ncccc12 | i | i | i | 67 | i | i
CCN1CCN(Cc2ccc(NC(=O)c3ccc(C)c(NC(=O)c4cncc(-c5cccs5)c4)c3)cc2C(F)(F)F)CC1 | nt | nt | nt | 117 | i | i
O=C(CSc1n[nH]c(=O)[nH]c1=O)N1CCCCCC1 | i | i | i | i | i | i
C[C@@H]1C[C@@H]2OC(=O)[C@]3(C)[C@H]2[C@@H](OC3(C)O)[C@]2(C)C(=O)C=C[C@H]12 (some centres not stated) | i | i | i | i | i | i
Cc1ccc(C(C(=O)NC2CCCC2)N(Cc2ccc3c(c2)OCO3)C(=O)c2snc(C(N)=O)c2N)cc1 (configuration not stated) | i | i | i | i | i | i
CC[C@]12c3[nH]c4cc(CCC(=O)N(C)C)ccc4c3CCN1C(=O)[C@@H](CC(=O)NCCC1=CCCCC1)C[C@@H]2C(=O)N1CCN(C(=O)c2ccco2)CC1 | i | nt | 43 | i | i | i
CCN1C(=O)CS/C1=N\S(=O)(=O)c1ccc(Cl)cc1 | i | i | i | i | i | i
COc1cc(/C=N/Nc2nc(C)nc3c2cnn3-c2ccccc2)ccc1O | nt | i | nt | 57.2 | i | i
NS(=O)(=O)c1ccc(-c2ccc(/C=C3\SC(=S)N(C4CCS(=O)(=O)C4)C3=O)o2)cc1 (configuration not stated) | i | i | i | i | i | i
Cc1ccc(NC2CCCCC2NS(=O)(=O)c2ccccc2)c(C)c1 (configuration not stated) | i | i | i | nt | i | i
O=C(Cn1ncc(Cl)c(Cl)c1=O)NCC1CCCCC1 | nt | i | i | nt | i | 59.8
SMILES | NTR1 ag | Hep lipid drop | GRK2 inh | TAG inh | Arr AP2 block | B2AR ag
O=C(CCc1ccccc1)Nc1nc2n(n1)C(c1ccccc1)CC(=O)N2 (configuration not stated) | i | nt | i | nt | i | i
C[C@H](CO)N1C[C@H](C)[C@@H](CN(C)S(=O)(=O)c2cn(C)cn2)Oc2ccc(NS(=O)(=O)c3ccccc3)cc2C1=O | i | nt | i | i | i | i
COC(C[C@@H]1O[C@@H]1C(=O)COCc1ccccc1)OC | i | i | nt | i | i | i
COc1cccc(C(=O)Nc2ccc3nc(N4CCN(c5ncccn5)CC4)cc(C)c3c2)c1OC | 47 | i | i | nt | nt | nt
CC(C)(C)OC(=O)n1cc(C(=O)c2ccccc2O)cn1 | i | i | i | nt | i | i
CC(C)=CCC/C(C)=C/CNC(=O)C[C@H]1C[C@H](C(=O)N(C(C)C)C(C)C)[C@@]2(C)c3[nH]c4cc(CCC(=O)N(C)C)ccc4c3CCN2C1=O | i | nt | i | i | i | i
CN(C)CCNc1nc2sc3c(c2c(=O)n1CCc1ccccc1)CCCCC3 | i | i | i | 80 | i | i
CCN1CCN(Cc2ccc(NC(=O)c3cc(NC(=O)c4cncc(-c5ccc(C#N)cc5)c4)cc(OC)c3)cc2C(F)(F)F)CC1 | i | i | nt | 95 | i | i
COC(=O)c1c(C)oc2ccc(N(C(=O)Oc3ccccc3)S(=O)(=O)c3ccc(Cl)c([N+](=O)[O-])c3)cc12 | i | i | i | nt | i | 60.4
CCCCNC(=O)CNC(=S)N(Cc1ccccc1)Cc1cccnc1 | i | i | i | nt | i | 52
Nc1nc(CCl)nc(Nc2cccc3ccccc23)n1 | i | i | i | 81 | i | i
CS(=O)(=O)c1ccc(C(=O)OCC(=O)NCc2cccs2)cc1[N+](=O)[O-] | i | nt | i | 51.5 | i | i
COc1ccc2c(c1)c(CC(=O)Nc1cc(C)ccc1C)c(C)n2C(=O)c1ccc(Cl)cc1 | i | 68 | i | nt | i | i
O=C(Cn1ccc2cc(S(=O)(=O)N3CCCC3)ccc21)NCCc1ccccc1 | i | i | i | nt | i | i
CC(=O)n1cc(C2CC(=O)OC3=C2CC(=O)C(C)(C)C3)c2ccccc21 (configuration not stated) | nt | nt | nt | i | nt | nt
CCOC(=O)C(=CNc1cc(C)ccc1-n1cccc1)C(=O)OCC | i | i | i | i | i | i
COc1cccc(NC(=O)CSc2nnc(Cc3ccc(C)cc3)c(=O)n2N)c1 | i | nt | i | i | i | i
CN(C)CCOC1c2ccccc2CCc2ccc3ccccc3c21 (configuration not stated) | i | nt | i | i | i | i
C=C1C(=O)C=C2CN(C(=O)c3ccccc3)[C@@](Cc3ccc(F)cc3)(C(=O)OC)[C@@H]12 | i | ? | i | i | i | 79
CCn1c(SCC(=O)Nc2ccc(OC)cc2)nc2nc3c(cc2c1=O)COC(C)(C)C3 | i | i | i | i | i | i
COc1ccc2c(c1)c(C(=O)CN1CCOCC1)c(C)n2C | i | i | i | i | i | i
O=[N+]([O-])c1c(Nc2ccccc2O)cc(Cl)c2nonc12 | i | i | i | i | i | 105
Cc1ccc(OCC(=O)N(C)CC(=O)NCc2ccco2)c(Br)c1 | i | nt | nt | i | i | i
O=C(NCc1ccc2c(c1)OCO2)c1ccc(Br)cc1 | i | i | i | nt | i | i
COC(=O)C1=C(NC(=O)COc2ccc3ccccc3c2)CCS1 | i | i | i | nt | i | i
Cc1nn(C)c(C)c1C1Nc2ccccc2C(=O)N1O (configuration not stated) | i | i | i | i | i | i
COC(=O)c1ccc(COc2ccc(F)cc2)o1 | nt | 60.9 | i | nt | i | i
COc1ccc(NC2=C(NCCO)C(=O)c3ccccc3C2=O)cc1 | i | i | i | i | nt | 66
COc1cccc(NC(=O)CSCc2nc3sc(C)c(C)c3c(=O)[nH]2)c1 | nt | nt | nt | i | nt | nt
CC(=O)C1CCC2C3CCC4=CC(=O)CCC4(C)C3(Br)C(=O)CC12C (configuration not stated) | nt | nt | nt | i | i | 56
